# Test results published in ChEMBL document CHEMBL4665847, “Understanding the Metabolism of Proteolysis Targeting Chimeras (PROTACs): The Next Step toward Pharmaceutical Applications” (J Med Chem, 2020).
# Key:
# [1] = Metabolic stability in cryopreserved human hepatocytes assessed as aliphatic hydroxylation at 1 uM incubated for 4 hrs; assay type: ADME, cell-based, Hepatocyte
# [2] = Metabolic stability in cryopreserved human hepatocytes assessed as glucuronidation at 1 uM incubated for 4 hrs; assay type: ADME, cell-based, Hepatocyte
# [3] = Metabolic stability in cryopreserved human hepatocytes assessed as O-dealkylation at 1 uM incubated for 4 hrs; assay type: ADME, cell-based, Hepatocyte
# [4] = Stability of the compound in PBS/ACN assessed as compound degradation at 10 uM measured after 3 hrs by LC-MS analysis; assay type: physicochemical; details: buffer
# How it was run: (§1)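 Nonenzymatic stability: 10 mM DMSO stock diluted to 10 μM in PBS, PBS/ACN (1:1), or DMSO; PBS/ACN-DMSO variant dried under nitrogen at 40 °C and redissolved in DMSO. Solutions kept in LC autosampler at 37 °C for 12 h; LC-MS injections at 0, 3, 6 and 12 h tracking remaining parent.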
# [5] = Stability of compound in DMSO at 10 uM incubated for 12 hrs by LC-MS analysis; assay type: physicochemical; how it was run: as §1
# [6] = Stability of the compound in PBS at pH 7.4 assessed as compound degradation at 10 uM incubated for 12 hrs by LC-MS analysis; assay type: physicochemical; details: buffer, pH 7.4, 12 h; how it was run: as §1
# [7] = Stability of compound in PBS/ACN-DMSO assessed as compound degradation at 10 uM measured after 3 hrs by LC-MS analysis; assay type: physicochemical; details: read-out: Drug degradation; how it was run: as §1
# [8] = Metabolic stability in cryopreserved human hepatocytes assessed as amide hydrolysis at 1 uM incubated for 4 hrs; assay type: ADME, cell-based, Hepatocyte
# [9] = Metabolic stability in cryopreserved human hepatocytes assessed as N-dealkylation at 1 uM incubated for 4 hrs; assay type: ADME, cell-based, Hepatocyte
# Aldehyde oxidase [10] = target: T1, Aldehyde oxidase (Homo sapiens, UniProt Q06278); experiment: Metabolic stability in human liver cytosol assessed as AOX1 mediated drug metabolism by measuring amide hydrolysis at 1 uM incubated up to 90 mins in presence of hydralazine by LC-MS/MS analysis; assay type: ADME, subcellular; details: 1.5 h
# T1 sequence (Q06278 whole entry): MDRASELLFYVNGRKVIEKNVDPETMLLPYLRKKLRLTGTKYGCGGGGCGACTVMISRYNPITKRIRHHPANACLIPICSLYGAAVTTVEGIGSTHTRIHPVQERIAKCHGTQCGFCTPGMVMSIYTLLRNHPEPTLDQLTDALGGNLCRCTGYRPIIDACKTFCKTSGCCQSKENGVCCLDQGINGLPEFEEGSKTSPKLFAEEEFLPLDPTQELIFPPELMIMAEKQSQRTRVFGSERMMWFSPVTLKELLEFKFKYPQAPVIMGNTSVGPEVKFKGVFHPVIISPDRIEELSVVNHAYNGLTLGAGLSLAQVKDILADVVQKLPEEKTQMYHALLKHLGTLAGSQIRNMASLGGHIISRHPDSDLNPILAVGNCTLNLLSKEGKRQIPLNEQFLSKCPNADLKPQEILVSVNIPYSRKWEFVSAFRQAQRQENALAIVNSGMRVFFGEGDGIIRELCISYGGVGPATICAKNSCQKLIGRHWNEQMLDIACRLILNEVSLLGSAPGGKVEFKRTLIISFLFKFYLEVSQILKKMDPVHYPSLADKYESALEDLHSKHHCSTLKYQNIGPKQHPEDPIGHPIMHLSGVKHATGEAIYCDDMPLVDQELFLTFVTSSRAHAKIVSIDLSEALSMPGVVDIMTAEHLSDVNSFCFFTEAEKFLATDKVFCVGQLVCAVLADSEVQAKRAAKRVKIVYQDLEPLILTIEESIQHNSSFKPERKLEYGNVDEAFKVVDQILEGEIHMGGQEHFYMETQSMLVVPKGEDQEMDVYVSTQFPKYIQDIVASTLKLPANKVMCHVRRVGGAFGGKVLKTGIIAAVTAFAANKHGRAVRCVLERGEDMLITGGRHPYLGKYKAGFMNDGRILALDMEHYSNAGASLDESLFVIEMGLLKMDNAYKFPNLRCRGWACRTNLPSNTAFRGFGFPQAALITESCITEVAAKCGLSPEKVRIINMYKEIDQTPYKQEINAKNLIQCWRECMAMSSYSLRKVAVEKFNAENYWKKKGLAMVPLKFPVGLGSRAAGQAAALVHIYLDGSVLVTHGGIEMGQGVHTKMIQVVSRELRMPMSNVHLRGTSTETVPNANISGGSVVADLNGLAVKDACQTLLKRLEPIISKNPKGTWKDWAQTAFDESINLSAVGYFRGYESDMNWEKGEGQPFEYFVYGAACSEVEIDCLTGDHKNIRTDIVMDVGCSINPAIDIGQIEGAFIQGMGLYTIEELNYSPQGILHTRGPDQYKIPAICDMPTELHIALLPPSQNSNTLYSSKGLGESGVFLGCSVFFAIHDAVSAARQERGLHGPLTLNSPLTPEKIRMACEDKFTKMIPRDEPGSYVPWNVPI
# Aldehyde oxidase [11] = target: T1, Aldehyde oxidase; experiment: Metabolic stability in human liver cytosol assessed as AOX1 mediated drug metabolism by measuring hydroxylation at 1 uM incubated up to 90 mins in absence of hydralazine by LC-MS/MS analysis; assay type: ADME, subcellular; details: 1.5 h
# [12] = Metabolic stability in cryopreserved human hepatocytes assessed as aliphatic carbonylation at 1 uM incubated for 4 hrs; assay type: ADME, cell-based, Hepatocyte
# [13] = Metabolic stability in cryopreserved human hepatocytes assessed as aromatic hydroxylation at 1 uM incubated for 4 hrs; assay type: ADME, cell-based, Hepatocyte
# [14] = Metabolic stability in cryopreserved human hepatocytes assessed as dehydrogenation at 1 uM incubated for 4 hrs; assay type: ADME, cell-based, Hepatocyte
SMILES,Drug metabolism [1],Drug metabolism [3],Drug metabolism [8],Drug metabolism [9],other results
Cc1sc2c(c1C)C(c1ccc(Cl)cc1)=N[C@@H](CC(=O)NCCCCNC(=O)COc1cccc3c1C(=O)N(C1CCC(=O)NC1=O)C3=O)c1nnc(C)n1-2 (some centres not stated),–,–,–,–,"Stabilty [4]: Unstable; Stabilty [5]: Stable; Stabilty [6]: Unstable; degraded at 3 h, 10 µM [7]: 10%"
O=C(COc1cccc2c1C(=O)N(C1CCC(=O)NC1=O)C2=O)NCCCCCCCCNC(=O)COc1c(-c2csc(N3CCOCC3)n2)ccc(F)c1F (configuration not stated),–,Metabolite_Detected,Metabolite_Detected,Metabolite_Detected,–
Cc1ncsc1-c1ccc([C@H](C)NC(=O)[C@@H]2C[C@@H](O)CN2C(=O)[C@@H](NC(=O)CCCCNC(=O)COc2c(-c3csc(N4CCOCC4)n3)ccc(F)c2F)C(C)(C)C)cc1,–,–,–,–,Drug metabolism (Aldehyde oxidase [10]): Metabolite_Detected; Drug metabolism (Aldehyde oxidase [11]): Metabolite_Detected
Cc1ncsc1-c1ccc([C@H](C)NC(=O)[C@@H]2C[C@@H](O)CN2C(=O)[C@@H](N)C(C)(C)C)cc1,Metabolite_Detected,–,–,Metabolite_Detected,Drug metabolism [12]: Metabolite_Detected; Drug metabolism [13]: Metabolite_Detected
Cc1sc2c(c1C)C(c1ccc(Cl)cc1)=N[C@@H](CC(=O)NCCCCCCCCNc1cccc3c1C(=O)N(C1CCC(=O)NC1=O)C3=O)c1nnc(C)n1-2 (some centres not stated),Metabolite_Detected,–,–,Metabolite_Detected,Drug metabolism [14]: Metabolite_Detected
Cc1ncsc1-c1ccc([C@H](C)NC(=O)[C@@H]2C[C@@H](O)CN2C(=O)[C@@H](NC(=O)CCCCN(C)C(=O)COc2c(-c3csc(N4CCOCC4)n3)ccc(F)c2F)C(C)(C)C)cc1,–,–,–,–,Drug metabolism (Aldehyde oxidase [10]): Metabolite_Detected; Drug metabolism (Aldehyde oxidase [11]): Metabolite_Detected
O=C(COc1c(-c2csc(N3CCOCC3)n2)ccc(F)c1F)NCCOCCOCCNc1cccc2c1C(=O)N(C1CCC(=O)NC1=O)C2=O (configuration not stated),–,Metabolite_Detected,Metabolite_Detected,Metabolite_Detected,–
Cc1sc2c(c1C)C(c1ccc(Cl)cc1)=N[C@@H](CC(=O)O)c1nnc(C)n1-2,Metabolite_Detected,–,–,–,–
Cc1ncsc1-c1ccc([C@H](C)NC(=O)[C@@H]2C[C@@H](O)CN2C(=O)[C@@H](NC(=O)COCCOCCNC(=O)COc2c(-c3csc(N4CCOCC4)n3)ccc(F)c2F)C(C)(C)C)cc1,–,Metabolite_Detected,Metabolite_Detected,–,Drug metabolism [2]: Metabolite_Detected; Drug metabolism [14]: Metabolite_Detected
Nc1cccc2c1C(=O)N(C1CCC(=O)NC1=O)C2=O (configuration not stated) [POMALIDOMIDE],–,–,Metabolite_Detected,–,–

# More lines, main results first:
Drug metabolism [1],Drug metabolism [3],Drug metabolism [8],Drug metabolism [9],SMILES,other results
Metabolite_Detected,Metabolite_Detected,–,–,Oc1c(-c2csc(N3CCOCC3)n2)ccc(F)c1F,Drug metabolism [2]: Metabolite_Detected
Metabolite_Detected,Metabolite_Detected,Metabolite_Detected,–,O=C(COc1cccc2c1C(=O)N(C1CCC(=O)NC1=O)C2=O)NCCOCCOCCNC(=O)COc1c(-c2csc(N3CCOCC3)n2)ccc(F)c1F (configuration not stated),–
Metabolite_Detected,Metabolite_Detected,Metabolite_Detected,Metabolite_Detected,O=C(COc1c(-c2csc(N3CCOCC3)n2)ccc(F)c1F)NCCCCCCCCNc1cccc2c1C(=O)N(C1CCC(=O)NC1=O)C2=O (configuration not stated),–
